Laboratory results as given in ChEMBL document CHEMBL1151448, “Comparative antianaerobic activities of doripenem determined by MIC and time-kill analysis” (2008).
≈ marks a conversion by molar mass, not a printed value.

Experiments:
Assay type in all cases: functional
Bacteroides fragilis [1] = assay: Antimicrobial activity against beta lactamase-positive Bacteroides fragilis isolated from intra-abdominal infection and pelvic inflammatory disease patients after 48 hrs by agar dilution method
Outline: (§1)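 CLSI agar dilution on brucella blood agar supplemented with laked sheep blood, hemin and vitamin K. Inocula of about 1 × 10^5 CFU/spot were applied by Steers replicator, and plates were incubated 48 h at 35°C in an anaerobic glove box. MIC was the concentration giving marked growth reduction versus the anaerobic control plate. QC strains were included each run, and β-lactamase was detected by Cefinase disk.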

[2] = system: Bacteroides thetaiotaomicron; assay: Antimicrobial activity against beta lactamase-positive Bacteroides thetaiotaomicron isolated from intra-abdominal infection and pelvic inflammatory disease patients after 48 hrs by time kill analysis
Outline: (§2)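 The MIC was read by inspecting macrodilution time-kill tubes. Vials held prereduced brucella broth with 5% laked horse blood cells, hemin 5 μg/ml and vitamin K1 1 μg/ml. Final inoculum was 10^6–10^7 CFU/ml, prepared inside the anaerobe chamber. Vials were incubated 48 h at 35°C in a shaking water bath.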

Finegoldia magna = assay: Antimicrobial activity against beta lactamase-positive Finegoldia magna isolated from intra-abdominal infection and pelvic inflammatory disease patients after 48 hrs by time kill analysis; outline: as §2
Clostridium perfringens [3] = assay: Antimicrobial activity against Clostridium perfringens isolated from intra-abdominal infection and pelvic inflammatory disease patients after 48 hrs by time kill analysis
Outline: (§3)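 Macrodilution in prereduced brucella broth with 5% laked horse blood cells, 5 μg/ml hemin and 1 μg/ml vitamin K1. Final inoculum 10^6 to 10^7 CFU/ml, prepared inside the anaerobe chamber. Vials incubated 48 h at 35°C in a shaking water bath. MIC read by inspecting the time-kill tubes, alongside an antibiotic-free growth control.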

Clostridioides difficile [4] = assay: Antimicrobial activity against Clostridium difficile isolated from intra-abdominal infection and pelvic inflammatory disease patients after 48 hrs by time kill analysis; outline: as §3
Prevotella intermedia [5] = assay: Bactericidal activity against beta lactamase-positive Prevotella intermedia isolated from intra-abdominal infection and pelvic inflammatory disease patients assessed as bacterial killing at 2 times MIC after 48 hrs by time kill analysis
Outline: (§4)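 Anaerobic macrodilution time-kill. Inoculum from brucella blood plates, prepared and diluted in prereduced brucella broth inside the anaerobe chamber. Final 10^6 to 10^7 CFU/ml in prereduced brucella broth with 5% laked horse blood cells, 5 μg/ml hemin and 1 μg/ml vitamin K1. […] Shaken at 35°C for 48 h. Viable counts taken at 6, 12, 24 and 48 h. 99.9% kill taken as bactericidal.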

Bacteroides ovatus = assay: Antimicrobial activity against beta lactamase-positive Bacteroides ovatus isolated from intra-abdominal infection and pelvic inflammatory disease patients after 48 hrs by agar dilution method; outline: as §1
[6] = system: Parabacteroides distasonis; assay: Antimicrobial activity against beta lactamase-positive Bacteroides distasonis isolated from intra-abdominal infection and pelvic inflammatory disease patients after 48 hrs by agar dilution method; outline: as §1
Prevotella bivia = assay: Antimicrobial activity against beta lactamase-positive Prevotella bivia isolated from intra-abdominal infection and pelvic inflammatory disease patients after 48 hrs by agar dilution method; outline: as §1
Prevotella nigrescens = assay: Antimicrobial activity against beta lactamase-positive Prevotella nigrescens isolated from intra-abdominal infection and pelvic inflammatory disease patients after 48 hrs by agar dilution method; outline: as §1
[7] = system: Prevotella melaninogenica; assay: Antimicrobial activity against beta lactamase-positive Prevotella melaninogenica isolated from intra-abdominal infection and pelvic inflammatory disease patients after 48 hrs by agar dilution method; outline: as §1
Prevotella denticola = assay: Antimicrobial activity against beta lactamase-positive Prevotella denticola isolated from intra-abdominal infection and pelvic inflammatory disease patients after 48 hrs by agar dilution method; outline: as §1
Prevotella corporis = assay: Antimicrobial activity against beta lactamase-positive Prevotella corporis isolated from intra-abdominal infection and pelvic inflammatory disease patients after 48 hrs by agar dilution method; outline: as §1
[8] = system: Porphyromonas asaccharolytica; assay: Antimicrobial activity against Porphyromonas asaccharolyticus isolated from intra-abdominal infection and pelvic inflammatory disease patients after 48 hrs by agar dilution method; outline: as §1
Porphyromonas levii = assay: Antimicrobial activity against Porphyromonas levii isolated from intra-abdominal infection and pelvic inflammatory disease patients after 48 hrs by agar dilution method; outline: as §1
[9] = system: Fusobacterium necrophorum; assay: Antimicrobial activity against Fusobacterium necrophorum isolated from intra-abdominal infection and pelvic inflammatory disease patients after 48 hrs by agar dilution method; outline: as §1
Fusobacterium mortiferum = assay: Antimicrobial activity against beta lactamase-positive Fusobacterium mortiferum isolated from intra-abdominal infection and pelvic inflammatory disease patients after 48 hrs by agar dilution method; outline: as §1
[10] = system: Peptostreptococcus anaerobius; assay: Antimicrobial activity against Peptostreptococcus anaerobius isolated from intra-abdominal infection and pelvic inflammatory disease patients after 48 hrs by agar dilution method; outline: as §1
Anaerococcus prevotii = assay: Antimicrobial activity against Anaerococcus prevotii isolated from intra-abdominal infection and pelvic inflammatory disease patients after 48 hrs by agar dilution method; outline: as §1
Clostridioides difficile [11] = assay: Antimicrobial activity against Clostridium difficile isolated from intra-abdominal infection and pelvic inflammatory disease patients after 48 hrs by agar dilution method; outline: as §1
[Clostridium] innocuum = Antimicrobial activity against Clostridium innocuum isolated from intra-abdominal infection and pelvic inflammatory disease patients after 48 hrs by agar dilution method; outline: as §1
[12] = system: Paraclostridium bifermentans; assay: Antimicrobial activity against Clostridium bifermentans isolated from intra-abdominal infection and pelvic inflammatory disease patients after 48 hrs by agar dilution method; outline: as §1
[13] = system: Paeniclostridium sordellii; assay: Antimicrobial activity against Clostridium sordellii isolated from intra-abdominal infection and pelvic inflammatory disease patients after 48 hrs by agar dilution method; conditions: Paraclostridium sordellii; outline: as §1
Clostridium perfringens [14] = assay: Bactericidal activity against Clostridium perfringens isolated from intra-abdominal infection and pelvic inflammatory disease patients assessed as bacterial killing at 2 times MIC after 48 hrs by time kill analysis
Outline: (§5)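 Time-kill in prereduced brucella broth with 5% laked horse blood cells, hemin and vitamin K1. […] Viable counts taken at 6, 12, 24 and 48 h, plates incubated 48 h anaerobically. Kill scored as 90%, 99% or 99.9%; 99.9% defines bactericidal.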

Bacteroides fragilis [15] = assay: Bactericidal activity against beta lactamase-positive Bacteroides fragilis isolated from intra-abdominal infection and pelvic inflammatory disease patients assessed as bacterial killing at MIC after 24 hrs by time kill analysis
Outline: (§6)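 Macrodilution time-kill in prereduced brucella broth with 5% laked horse blood, hemin 5 μg/ml and vitamin K1 1 μg/ml, at final inoculum 10^6–10^7 CFU/ml. […] Viable counts were taken at 6, 12, 24 and 48 h on plates incubated 48 h anaerobically. 99.9% kill was taken as bactericidal.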

[16] = system: Bacteroides thetaiotaomicron; assay: Bactericidal activity against beta lactamase-positive Bacteroides thetaiotaomicron isolated from intra-abdominal infection and pelvic inflammatory disease patients assessed as bacterial killing at MIC after 24 hrs by time kill analysis; outline: as §6
Prevotella intermedia [17] = assay: Bactericidal activity against beta lactamase-positive Prevotella intermedia isolated from intra-abdominal infection and pelvic inflammatory disease patients assessed as bacterial killing at MIC after 24 hrs by time kill analysis; outline: as §4
Clostridium perfringens [18] = assay: Bactericidal activity against Clostridium perfringens isolated from intra-abdominal infection and pelvic inflammatory disease patients assessed as bacterial killing at MIC after 24 hrs by time kill analysis; outline: as §5

Question: C[C@@H](O)[C@H]1C(=O)N2C(C(=O)O)=C(S[C@@H]3CN[C@H](C(=O)N(C)C)C3)[C@H](C)[C@H]12 [MEROPENEM] was tested. Which MIC50 (Bacteroides fragilis [1]) did it give?
Answer: 0.125 µg/mL (≈ 0.326 µM)

Question: And the MIC90 (Bacteroides fragilis [1])?
Answer: 1 µg/mL (≈ 2.61 µM)

Question: What about the MIC [2] of the same molecule?
Answer: 0.25 µg/mL (≈ 0.652 µM)

Question: And the MIC (Finegoldia magna)?
Answer: 0.06 µg/mL (≈ 0.156 µM)

Question: What about the MIC (Clostridium perfringens [3]) of the same molecule?
Answer: 0.03 µg/mL (≈ 0.0782 µM)

Question: What about the MIC (Clostridioides difficile [4]) of the same molecule?
Answer: 1 µg/mL (≈ 2.61 µM)

Question: What about the Activity (Prevotella intermedia [5]) of the same molecule?
Answer: 99%

Question: What about the MIC (Bacteroides ovatus) of the same molecule?
Answer: 0.25 µg/mL (≈ 0.652 µM)

Question: And the MIC50 (Bacteroides ovatus)?
Answer: 0.25 µg/mL (≈ 0.652 µM)

Question: And the MIC90 (Bacteroides ovatus)?
Answer: 0.5 µg/mL (≈ 1.3 µM)

Question: What about the MIC [6] of the same molecule?
Answer: 0.125 µg/mL (≈ 0.326 µM)

Question: And the MIC50 [6]?
Answer: 0.125 µg/mL (≈ 0.326 µM)

Question: And the MIC90 [6]?
Answer: 0.5 µg/mL (≈ 1.3 µM)

Question: And the MIC50 (Prevotella bivia)?
Answer: 0.06 µg/mL (≈ 0.156 µM)

Question: And the MIC90 (Prevotella bivia)?
Answer: 0.125 µg/mL (≈ 0.326 µM)

Question: What about the MIC50 (Prevotella nigrescens) of the same molecule?
Answer: 0.03 µg/mL (≈ 0.0782 µM)

Question: And the MIC90 (Prevotella nigrescens)?
Answer: 0.06 µg/mL (≈ 0.156 µM)

Question: What about the MIC50 [7] of the same molecule?
Answer: 0.06 µg/mL (≈ 0.156 µM)

Question: And the MIC50 (Prevotella denticola)?
Answer: 0.06 µg/mL (≈ 0.156 µM)

Question: And the MIC90 (Prevotella denticola)?
Answer: 0.25 µg/mL (≈ 0.652 µM)

Question: And the MIC50 (Prevotella corporis)?
Answer: 0.03 µg/mL (≈ 0.0782 µM)

Question: What about the MIC90 (Prevotella corporis) of the same molecule?
Answer: 0.06 µg/mL (≈ 0.156 µM)

Question: What about the MIC [8] of the same molecule?
Answer: ≤ 0.016 µg/mL

Question: And the MIC (Porphyromonas levii)?
Answer: ≤ 0.016 µg/mL

Question: And the MIC [9]?
Answer: ≤ 0.016 µg/mL

Question: What about the MIC50 [9] of the same molecule?
Answer: ≤ 0.016 µg/mL

Question: And the MIC90 [9]?
Answer: 0.125 µg/mL (≈ 0.326 µM)

Question: And the MIC50 (Fusobacterium mortiferum)?
Answer: 0.125 µg/mL (≈ 0.326 µM)

Question: And the MIC90 (Fusobacterium mortiferum)?
Answer: 0.5 µg/mL (≈ 1.3 µM)

Question: And the MIC [10]?
Answer: 0.25 µg/mL (≈ 0.652 µM)

Question: What about the MIC50 [10] of the same molecule?
Answer: 0.25 µg/mL (≈ 0.652 µM)

Question: What about the MIC90 [10] of the same molecule?
Answer: 2 µg/mL (≈ 5.22 µM)

Question: And the MIC (Anaerococcus prevotii)?
Answer: ≤ 0.016 µg/mL

Question: And the MIC50 (Clostridioides difficile [11])?
Answer: 2 µg/mL (≈ 5.22 µM)

Question: What about the MIC90 (Clostridioides difficile [11]) of the same molecule?
Answer: 4 µg/mL (≈ 10.4 µM)

Question: What about the MIC50 ([Clostridium] innocuum) of the same molecule?
Answer: 2 µg/mL (≈ 5.22 µM)

Question: And the MIC [12]?
Answer: 0.125 µg/mL (≈ 0.326 µM)

Question: What about the MIC [13] of the same molecule?
Answer: 0.06 µg/mL (≈ 0.156 µM)

Question: What about the Activity (Clostridium perfringens [14]) of the same molecule?
Answer: 99%

Question: And the Activity (Bacteroides fragilis [15])?
Answer: 90%

Question: And the Activity [16]?
Answer: 90%

Question: And the Activity (Prevotella intermedia [17])?
Answer: 90%

Question: What about the Activity (Clostridium perfringens [18]) of the same molecule?
Answer: 90%
